Results from ChEMBL document CHEMBL4393735, “Molecular modelling, synthesis, and biological evaluations of a 3,5-disubstituted isoxazole fatty acid analogue as a PPARα-selective agonist” (Bioorg Med Chem, 2019).
Calls of active or inactive are those of the source.

Experiments:
[1] = test system: SGBS; assay: Upregulation of ACSL1 gene expression in human preadipocyte derived from Simpson-Golabi-Behmel syndrome (SGBS) patient at 25 uM measured for 12 days by qRT-PCR analysis; format: functional, cell-based
In short: (§1)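 SGBS cells were differentiated with serum-free induction medium containing 25 μM test agent, 2 μM rosiglitazone or 0.1% DMSO from day 0. IBMX and dexamethasone were removed on day 4 and medium was renewed on day 8. RNA was taken on days 0, 4, 8 and 12 for qPCR, normalized to TBP and to day 0. At least three biological replicates in duplicate, two-way ANOVA with Bonferroni.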

[2] = molecular target: T1, Peroxisome proliferator-activated receptor alpha (Mus musculus) (UniProt P23204); assay: Agonist activity at PPARalpha in C57BL/6N mouse primary hepatocytes assessed as SREBF1 mRNA expression at 50 uM measured after 18 hrs by qRT-PCR analysis; format: cell-based
T1 sequence (whole entry): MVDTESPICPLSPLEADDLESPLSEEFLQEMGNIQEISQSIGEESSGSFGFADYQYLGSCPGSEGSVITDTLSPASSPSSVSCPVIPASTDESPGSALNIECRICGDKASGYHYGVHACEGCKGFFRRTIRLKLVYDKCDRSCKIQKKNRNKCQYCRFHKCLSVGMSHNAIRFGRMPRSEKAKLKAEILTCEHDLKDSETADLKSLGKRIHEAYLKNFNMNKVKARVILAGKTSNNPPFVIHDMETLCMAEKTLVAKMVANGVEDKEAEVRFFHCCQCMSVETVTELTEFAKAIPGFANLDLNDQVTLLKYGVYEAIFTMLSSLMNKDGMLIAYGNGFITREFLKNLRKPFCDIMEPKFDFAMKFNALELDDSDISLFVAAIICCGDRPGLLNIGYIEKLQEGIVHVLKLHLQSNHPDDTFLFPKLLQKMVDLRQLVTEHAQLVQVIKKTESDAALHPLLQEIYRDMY
In short: (§2)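 Treatment for 18 h at 50 μM (or 1 μM for the 1 μM agents), DMSO vehicle. Harvested for qPCR. mRNA normalized to TBP by the comparative threshold method, expressed relative to DMSO control. Two biological replicates run in duplicate, mean ± SEM. Primary hepatocytes came from male C57BL/6N mice aged 7–8 weeks, isolated by portal-vein perfusion and digestion, seeded on collagen I and used on day 2. HuH-7 cells were kept in DMEM with 10% FBS and ITS.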

[3] = molecular target: T2, Peroxisome proliferator-activated receptor alpha (Homo sapiens) (UniProt Q07869); assay: Agonist activity at PPARalpha in human Huh7 cells assessed as PPARA mRNA expression at 50 uM measured after 18 hrs by qRT-PCR analysis; format: cell-based; in short: as §2
T2 sequence (whole entry): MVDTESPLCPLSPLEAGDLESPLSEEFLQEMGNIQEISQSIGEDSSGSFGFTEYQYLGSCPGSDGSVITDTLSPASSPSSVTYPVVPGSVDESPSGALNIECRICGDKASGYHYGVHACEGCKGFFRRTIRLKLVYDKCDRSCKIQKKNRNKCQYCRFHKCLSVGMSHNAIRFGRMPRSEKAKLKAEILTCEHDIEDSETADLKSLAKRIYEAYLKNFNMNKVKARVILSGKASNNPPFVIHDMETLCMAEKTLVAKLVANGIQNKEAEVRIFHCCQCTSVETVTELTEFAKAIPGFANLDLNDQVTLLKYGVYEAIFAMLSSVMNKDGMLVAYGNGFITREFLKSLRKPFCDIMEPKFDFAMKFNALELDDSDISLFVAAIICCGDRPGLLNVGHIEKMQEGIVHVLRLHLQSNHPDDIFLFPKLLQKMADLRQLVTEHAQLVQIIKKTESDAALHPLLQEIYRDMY

[4] = molecular target: T2, Peroxisome proliferator-activated receptor alpha (Homo sapiens); assay: Agonist activity at PPARalpha in human Huh7 cells assessed as SCD1 mRNA expression at 50 uM measured after 18 hrs by qRT-PCR analysis; format: cell-based; in short: as §2
[5] = molecular target: T3, Retinoic acid receptor RXR-alpha (Homo sapiens) (UniProt P19793); assay: Agonist activity at full length human FLAG-tagged GAL4-DBD fused RXRalpha LBD (202 to 462 residues) expressed in COS1 cells at 25 to 50 uM measured after 18 hrs by dual luciferase reporter gene assay; format: cell-based
T3 sequence (whole entry): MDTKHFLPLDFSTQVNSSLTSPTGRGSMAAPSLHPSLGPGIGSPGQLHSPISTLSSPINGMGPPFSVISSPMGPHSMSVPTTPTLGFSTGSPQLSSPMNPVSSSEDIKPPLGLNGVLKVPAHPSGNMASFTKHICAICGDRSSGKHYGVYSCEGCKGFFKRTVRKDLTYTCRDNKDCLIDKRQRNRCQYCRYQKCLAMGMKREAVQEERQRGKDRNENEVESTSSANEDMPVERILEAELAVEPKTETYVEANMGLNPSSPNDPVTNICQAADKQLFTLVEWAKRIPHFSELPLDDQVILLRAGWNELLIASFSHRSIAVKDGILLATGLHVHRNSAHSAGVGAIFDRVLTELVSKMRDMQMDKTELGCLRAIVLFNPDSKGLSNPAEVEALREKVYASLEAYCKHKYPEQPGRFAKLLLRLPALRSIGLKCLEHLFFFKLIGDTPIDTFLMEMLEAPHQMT
In short: (§3)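 COS-1 cells were transfected using Lipofectamine 2000 with GAL4-DBD–human NR-LBD plasmid, a 5×UAS-SV40 firefly luciferase reporter and pRL-CMV. After 6 h, cells were treated with 0, 25 or 50 μM in 0.1% DMSO (final) for 18 h. Firefly signal was normalized to Renilla, then to DMSO control and GAL4-only. Three biological replicates in quadruplicate, mean ± SEM, two-way ANOVA with Bonferroni.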

[6] = molecular target: T1, Peroxisome proliferator-activated receptor alpha (Mus musculus); assay: Agonist activity at PPARalpha in C57BL/6N mouse primary hepatocytes assessed as SCD1 mRNA expression at 50 uM measured after 18 hrs by qRT-PCR analysis; format: cell-based; in short: as §2
[7] = molecular target: T4, Oxysterols receptor LXR-alpha (Homo sapiens) (UniProt Q13133); assay: Agonist activity at full length human GAL4-DBD fused LXRalpha LBD (164 to 447 residues) expressed in COS1 cells at 25 to 50 uM measured after 18 hrs by dual luciferase reporter gene assay; format: cell-based; in short: as §3
T4 sequence (whole entry): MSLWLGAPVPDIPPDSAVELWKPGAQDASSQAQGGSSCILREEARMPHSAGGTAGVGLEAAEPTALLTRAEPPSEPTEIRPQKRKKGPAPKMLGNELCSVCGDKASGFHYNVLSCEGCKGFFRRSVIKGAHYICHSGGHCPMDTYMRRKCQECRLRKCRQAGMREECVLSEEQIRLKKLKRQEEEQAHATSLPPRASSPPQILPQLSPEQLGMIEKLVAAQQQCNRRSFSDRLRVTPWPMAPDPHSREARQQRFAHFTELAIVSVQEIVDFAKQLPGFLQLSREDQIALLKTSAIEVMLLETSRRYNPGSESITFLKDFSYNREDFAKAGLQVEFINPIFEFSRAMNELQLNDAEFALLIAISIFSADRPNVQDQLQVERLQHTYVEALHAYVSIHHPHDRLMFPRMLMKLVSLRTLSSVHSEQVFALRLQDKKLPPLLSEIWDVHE

[8] = test system: SGBS; assay: Upregulation of ADIPOQ gene expression in human preadipocyte derived from Simpson-Golabi-Behmel syndrome (SGBS) patient at 25 uM measured for 12 days by qRT-PCR analysis; format: functional, cell-based; in short: as §1

CCCCCCCc1cc(CCCCCC(=O)O)no1
Activity [1]: Active
Activity [2]: Active
Activity [3]: inactive
Activity [4]: inactive
Activity [5]: inactive
Activity [6]: Active
Activity [7]: inactive
Activity [8]: Active
